The text below walks through data of ChEMBL document CHEMBL1649374 (Eur J Med Chem, 2011).

In one data set the target is Dipeptidyl peptidase 8 (Homo sapiens, UniProt Q6V1X1). Description: Inhibition of DPP8 after 20 mins by fluorescence assay. Put shortly: (§1)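 Enzyme and inhibitor were preincubated for 10 min at room temperature in 50 mM Tris pH 7.5 with 0.1% BSA. The reaction was started with Gly-Pro-AMC and run for 20 min at room temperature. IC50 is the mean of three separate experiments, from curve fitting.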

For data set [1], the target named is Voltage-gated inwardly rectifying potassium channel KCNH2 (Homo sapiens, UniProt Q12809). Description: Inhibition of human ERG expressed in HEK293 cells after 3 hrs by nonradioactive rubidium efflux assay. In kind it is cell-based. The note with it: hek293, 3 h.
The next data set deals with Dipeptidyl peptidase 9 (Homo sapiens, UniProt Q86TI2). Description: Inhibition of DPP9 after 20 mins by fluorescence assay. Summed up: as §1
The target in another data set is Dipeptidyl peptidase 4 (Homo sapiens, UniProt P27487). The experiment in a line: Inhibition of DPP4 after 20 mins by fluorescence assay.
A short description of data set [2]: Half life in Sprague-Dawley rat at 10 mg/kg, iv. The note with it: in vivo. In kind it is ADME, organism-based. Also noted: dose 10 mg/kg, route intravenous.
The nature of data set [3]: Mean residence time in Sprague-Dawley rat at 10 mg/kg, iv. It is filed as ADME, organism-based. Also noted: dose 10 mg/kg, route intravenous. The note with it: in vivo.
Data set [4] in a line: Oral bioavailability in Sprague-Dawley rat at 20 mg/kg. It is filed as ADME, organism-based. The note with it: in vivo.
Data set [5] in a line: Tmax in Beagle dog at 20 mg/kg, po. It is filed as ADME, organism-based, Canis lupus familiaris. Also noted: dose 20 mg/kg, route oral. The note with it: in vivo.
Data set [6] relates to Mus musculus. The experiment in a line: Antidiabetic activity in C57BL/6J mouse high-fat diet model assessed as reduction in glucose AUC (0 to 120) at 3 mg/kg, po pretreated 30 mins before glucose challenge measured by oral glucose tolerance test. Also noted: dose 3 mg/kg. It is filed as functional, organism-based.
Data set [7] in a line: Cmax in Beagle dog at 10 mg/kg, iv. In kind it is ADME, organism-based, Canis lupus familiaris. Also on record: dose 10 mg/kg, route intravenous. The note with it: in vivo.
Data set [8] can be described thus: AUC (0 to t) in Beagle dog at 20 mg/kg, po. It is filed as ADME, organism-based, Canis lupus familiaris. Also on record: dose 20 mg/kg, route oral. The note with it: plasma.
Data set [9] can be described thus: Plasma clearance in Beagle dog at 10 mg/kg, iv. It is filed as ADME, organism-based, Canis lupus familiaris. Also noted: dose 10 mg/kg, route intravenous.
Data set [10] in a line: Tmax in Sprague-Dawley rat at 20 mg/kg, po. In kind it is ADME, organism-based. Also noted: dose 20 mg/kg, route oral. The note with it: in vivo.
Data set [11] is described as follows: AUC (0 to t) in Beagle dog at 10 mg/kg, iv. Also on record: dose 10 mg/kg, route intravenous. The note with it: plasma. In kind it is ADME, organism-based, Canis lupus familiaris.
In another data set the test system is Rattus norvegicus. Description: AUC (0 to t) in Sprague-Dawley rat at 20 mg/kg, po. It is filed as ADME, organism-based, Plasma. Also on record: dose 20 mg/kg, route oral. The note with it: in vivo.
Data set [12] can be described thus: Half life in Sprague-Dawley rat at 20 mg/kg, po. In kind it is ADME, organism-based. Also noted: dose 20 mg/kg, route oral. The note with it: in vivo.
Data set [13] can be described thus: Cmax in Sprague-Dawley rat at 10 mg/kg, iv. It is filed as ADME, organism-based. Also noted: dose 10 mg/kg, route intravenous. The note with it: in vivo.
Data set [14] in a line: Half life in Beagle dog at 10 mg/kg, iv. In kind it is ADME, organism-based, Canis lupus familiaris. Also noted: dose 10 mg/kg, route intravenous. The note with it: in vivo.
A short description of data set [15]: Mean residence time in Sprague-Dawley rat at 20 mg/kg, po. The note with it: in vivo. Also on record: dose 20 mg/kg, route oral. It is filed as ADME, organism-based.
Data set [16] in a line: Cmax in Beagle dog at 20 mg/kg, po. It is filed as ADME, organism-based, Canis lupus familiaris. The note with it: in vivo. Also noted: dose 20 mg/kg, route oral.
Data set [17] is described as follows: Tmax in Sprague-Dawley rat at 10 mg/kg, iv. In kind it is ADME, organism-based. Also on record: dose 10 mg/kg, route intravenous. The note with it: in vivo.
A short description of data set [18]: Oral bioavailability in Beagle dog at 20 mg/kg. The note with it: in vivo. It is filed as ADME, organism-based, Canis lupus familiaris.
Data set [19] can be described thus: Mean residence time in Beagle dog at 10 mg/kg, iv. In kind it is ADME, organism-based, Canis lupus familiaris. Also noted: dose 10 mg/kg, route intravenous. The note with it: in vivo.
Data set [20] is described as follows: Cmax in Sprague-Dawley rat at 20 mg/kg, po. Also noted: dose 20 mg/kg, route oral. The note with it: in vivo. In kind it is ADME, organism-based.
Data set [21] is described as follows: Mean residence time in Beagle dog at 20 mg/kg, po. The note with it: in vivo. Also on record: dose 20 mg/kg, route oral. In kind it is ADME, organism-based, Canis lupus familiaris.
Data set [22] in a line: AUC (0 to t) in Sprague-Dawley rat at 10 mg/kg, iv. In kind it is ADME, organism-based. The note with it: plasma. Also noted: dose 10 mg/kg, route intravenous.
The subject of data set [23] is Mus musculus. Description: Antidiabetic activity in ICR mouse assessed as reduction of serum DPP4 activity at 3 mg/kg, po. It is filed as functional, organism-based. Also on record: dose 3 mg/kg. Summed up: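 Compound was given orally at 3 mg/kg, or vehicle, with n = 5 per group. Serum was mixed with 80 mM MgCl2 for 5 min at room temperature, then 0.1 mM Gly-Pro-AMC and buffer were added. Fluorescence (ex 380 nm, em 460 nm) was read every 3 min over 18 min, and serum DPP-IV specific activity was calculated from these reads.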

Data set [24] is described as follows: Plasma clearance in Sprague-Dawley rat at 10 mg/kg, iv. It is filed as ADME, organism-based. Also noted: dose 10 mg/kg, route intravenous.
Data set [25] can be described thus: Tmax in Beagle dog at 10 mg/kg, iv. In kind it is ADME, organism-based, Canis lupus familiaris. Also noted: dose 10 mg/kg, route intravenous. The note with it: in vivo.
Data set [26] can be described thus: Plasma clearance in Beagle dog at 20 mg/kg, po. In kind it is ADME, organism-based, Canis lupus familiaris. Also on record: dose 20 mg/kg, route oral.
Data set [27] can be described thus: Half life in Beagle dog at 20 mg/kg, po. In kind it is ADME, organism-based, Canis lupus familiaris. Also noted: dose 20 mg/kg, route oral. The note with it: in vivo.

Molecules are shown by their SMILES. Activity calls are given as the source filed them. The rule behind the calls is not given here. A value given as a limit tells only on which side of the number the result lay.

Chain of Voltage-gated inwardly rectifying potassium channel KCNH2 (Q12809 whole entry): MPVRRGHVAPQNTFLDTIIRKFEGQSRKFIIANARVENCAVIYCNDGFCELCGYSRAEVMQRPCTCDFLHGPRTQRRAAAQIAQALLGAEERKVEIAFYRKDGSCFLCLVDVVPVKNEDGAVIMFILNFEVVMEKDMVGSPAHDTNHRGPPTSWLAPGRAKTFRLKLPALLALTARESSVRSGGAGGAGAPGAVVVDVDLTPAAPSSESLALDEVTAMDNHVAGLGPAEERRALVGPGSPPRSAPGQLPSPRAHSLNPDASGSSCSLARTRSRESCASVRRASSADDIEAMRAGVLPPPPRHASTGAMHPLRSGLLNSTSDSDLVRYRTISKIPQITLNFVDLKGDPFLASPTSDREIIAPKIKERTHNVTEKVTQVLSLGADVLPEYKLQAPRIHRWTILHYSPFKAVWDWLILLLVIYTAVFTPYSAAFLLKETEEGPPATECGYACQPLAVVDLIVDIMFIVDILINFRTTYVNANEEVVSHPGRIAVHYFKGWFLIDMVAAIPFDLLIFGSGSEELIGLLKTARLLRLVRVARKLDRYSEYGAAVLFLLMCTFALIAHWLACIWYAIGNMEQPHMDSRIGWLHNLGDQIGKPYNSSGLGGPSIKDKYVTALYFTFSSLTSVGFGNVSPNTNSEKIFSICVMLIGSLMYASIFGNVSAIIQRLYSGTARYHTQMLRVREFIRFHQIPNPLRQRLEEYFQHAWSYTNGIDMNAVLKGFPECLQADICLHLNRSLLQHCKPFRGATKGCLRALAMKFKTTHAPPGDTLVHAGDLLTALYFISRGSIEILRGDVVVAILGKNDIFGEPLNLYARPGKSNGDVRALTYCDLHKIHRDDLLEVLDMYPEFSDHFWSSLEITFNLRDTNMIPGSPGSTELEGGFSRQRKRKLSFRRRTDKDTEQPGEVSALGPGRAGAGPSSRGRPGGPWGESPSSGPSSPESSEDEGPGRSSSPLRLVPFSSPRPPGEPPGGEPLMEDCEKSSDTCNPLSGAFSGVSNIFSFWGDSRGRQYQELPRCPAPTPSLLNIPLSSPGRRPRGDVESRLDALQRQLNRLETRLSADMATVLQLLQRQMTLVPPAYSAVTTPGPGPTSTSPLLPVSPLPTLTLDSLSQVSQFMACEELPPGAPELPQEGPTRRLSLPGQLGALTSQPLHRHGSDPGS
Chain of Dipeptidyl peptidase 9 (Q86TI2 whole entry): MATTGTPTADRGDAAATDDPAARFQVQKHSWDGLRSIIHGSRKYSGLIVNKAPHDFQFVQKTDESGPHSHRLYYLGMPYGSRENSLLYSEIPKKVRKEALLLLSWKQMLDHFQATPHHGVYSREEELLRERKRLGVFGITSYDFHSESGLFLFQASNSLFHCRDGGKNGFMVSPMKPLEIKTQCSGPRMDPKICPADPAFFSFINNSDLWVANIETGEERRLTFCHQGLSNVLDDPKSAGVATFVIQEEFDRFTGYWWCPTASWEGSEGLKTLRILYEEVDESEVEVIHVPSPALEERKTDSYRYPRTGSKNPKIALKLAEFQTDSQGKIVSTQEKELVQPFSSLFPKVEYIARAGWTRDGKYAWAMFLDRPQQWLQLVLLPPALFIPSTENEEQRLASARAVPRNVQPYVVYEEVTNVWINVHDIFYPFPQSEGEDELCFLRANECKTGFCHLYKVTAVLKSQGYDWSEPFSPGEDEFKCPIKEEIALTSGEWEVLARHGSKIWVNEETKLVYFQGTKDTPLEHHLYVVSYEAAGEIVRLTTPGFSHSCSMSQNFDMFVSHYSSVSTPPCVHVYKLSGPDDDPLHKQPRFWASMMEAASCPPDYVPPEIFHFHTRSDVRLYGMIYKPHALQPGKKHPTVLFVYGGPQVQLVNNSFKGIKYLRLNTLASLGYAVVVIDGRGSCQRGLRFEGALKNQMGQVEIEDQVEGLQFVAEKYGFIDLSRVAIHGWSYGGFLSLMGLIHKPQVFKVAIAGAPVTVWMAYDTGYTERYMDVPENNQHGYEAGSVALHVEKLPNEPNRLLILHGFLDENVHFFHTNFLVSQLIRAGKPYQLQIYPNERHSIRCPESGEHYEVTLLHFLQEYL
Chain of Dipeptidyl peptidase 8 (Q6V1X1 whole entry): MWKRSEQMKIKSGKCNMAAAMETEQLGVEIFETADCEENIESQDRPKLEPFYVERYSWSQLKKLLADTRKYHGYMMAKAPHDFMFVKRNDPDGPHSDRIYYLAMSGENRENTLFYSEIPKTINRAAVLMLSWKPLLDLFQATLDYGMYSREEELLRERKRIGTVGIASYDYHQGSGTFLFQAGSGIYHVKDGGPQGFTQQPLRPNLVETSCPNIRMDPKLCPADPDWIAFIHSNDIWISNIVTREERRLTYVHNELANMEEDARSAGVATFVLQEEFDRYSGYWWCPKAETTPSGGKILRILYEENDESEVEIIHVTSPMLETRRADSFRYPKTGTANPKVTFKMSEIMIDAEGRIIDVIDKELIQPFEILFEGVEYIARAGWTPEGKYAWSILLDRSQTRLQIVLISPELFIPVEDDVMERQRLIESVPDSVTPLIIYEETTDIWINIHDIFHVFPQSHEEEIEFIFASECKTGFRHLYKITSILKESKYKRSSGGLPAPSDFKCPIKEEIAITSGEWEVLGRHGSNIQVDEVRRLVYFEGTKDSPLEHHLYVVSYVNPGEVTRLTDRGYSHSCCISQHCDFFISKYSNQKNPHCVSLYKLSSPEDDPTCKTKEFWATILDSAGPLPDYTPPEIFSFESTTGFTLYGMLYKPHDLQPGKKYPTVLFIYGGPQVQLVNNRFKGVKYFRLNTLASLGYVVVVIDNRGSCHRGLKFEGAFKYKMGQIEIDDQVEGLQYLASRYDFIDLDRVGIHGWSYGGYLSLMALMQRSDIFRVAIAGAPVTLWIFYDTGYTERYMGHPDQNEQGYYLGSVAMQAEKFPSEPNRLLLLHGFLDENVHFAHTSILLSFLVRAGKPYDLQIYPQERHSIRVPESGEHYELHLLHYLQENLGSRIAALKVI
Chain of Dipeptidyl peptidase 4 (P27487 whole entry): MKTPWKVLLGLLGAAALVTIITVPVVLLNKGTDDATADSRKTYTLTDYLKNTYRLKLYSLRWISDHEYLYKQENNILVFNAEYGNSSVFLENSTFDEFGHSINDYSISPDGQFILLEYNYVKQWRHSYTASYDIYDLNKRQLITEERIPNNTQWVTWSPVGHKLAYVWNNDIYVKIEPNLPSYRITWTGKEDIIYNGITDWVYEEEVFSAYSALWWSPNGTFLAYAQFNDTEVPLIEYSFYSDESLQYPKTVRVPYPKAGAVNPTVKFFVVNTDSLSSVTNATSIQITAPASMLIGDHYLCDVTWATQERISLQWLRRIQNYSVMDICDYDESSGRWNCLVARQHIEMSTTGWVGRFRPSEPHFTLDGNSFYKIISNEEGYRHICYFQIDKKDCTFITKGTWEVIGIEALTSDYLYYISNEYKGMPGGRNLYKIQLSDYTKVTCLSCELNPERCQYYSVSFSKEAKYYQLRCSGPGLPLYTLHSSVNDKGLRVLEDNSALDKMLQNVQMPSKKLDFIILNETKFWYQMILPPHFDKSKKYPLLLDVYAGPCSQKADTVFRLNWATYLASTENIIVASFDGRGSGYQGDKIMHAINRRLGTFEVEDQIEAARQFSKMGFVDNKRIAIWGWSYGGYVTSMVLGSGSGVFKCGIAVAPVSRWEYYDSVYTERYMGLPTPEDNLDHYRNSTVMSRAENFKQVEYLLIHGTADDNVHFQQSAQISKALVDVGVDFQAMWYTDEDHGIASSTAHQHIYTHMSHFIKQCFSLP

The IC50 is the midpoint of a concentration-inhibition curve. With `Cc1csc2c(=O)n(Cc3ccccc3C#N)c(N3CCC[C@@H](N)C3)nc12`, the IC50 at Dipeptidyl peptidase 8 is above 25 µM; against Dipeptidyl peptidase 9, above 25 µM; at Dipeptidyl peptidase 4, 0.00172 µM. In addition, the Activity in [1] is 203.5 µM.

Regarding `N#Cc1ccccc1Cn1c(N2CCC[C@@H](N)C2)nc2scc(C(F)(F)F)c2c1=O`, the IC50 on Dipeptidyl peptidase 8 was above 25 µM; against Dipeptidyl peptidase 9, above 25 µM; against Dipeptidyl peptidase 4, 0.0888 µM.

With `N#Cc1ccccc1Cn1c(N2CCC[C@@H](N)C2)nc2sccc2c1=O`, the IC50 against Dipeptidyl peptidase 8 was above 25 µM; on Dipeptidyl peptidase 9, above 25 µM; against Dipeptidyl peptidase 4, 0.00087 µM. Moreover, the Activity in data set [1] worked out at 484.6 µM.

The half-life is the time in which the quantity being followed falls by half. One may read the MRT as the average time that molecules of a dose stay in the body. Usually bioavailability stands for dose-corrected exposure relative to a reference, in per cent. A higher bioavailability goes with much systemic uptake. What is called Tmax is the time from dosing to the highest level. As usually defined, the Cmax is the highest concentration seen after dosing. The AUC(0-t) is exposure summed from dosing to a finite time, without extrapolation to infinity. Higher therefore signals high exposure. In general, clearance refers to the rate of elimination divided by the concentration. One may read the AUC as the area under the concentration-time curve, a measure of exposure. A high value points to more exposure. By CL/F is commonly meant clearance divided by bioavailability, as obtained after extravascular dosing. For the compound `N#Cc1ccccc1Cn1c(N2CCC[C@@H](N)C2)nc2ccsc2c1=O`, the half-life is 5.9 h in data set [2], 7 h in [12], 10.1 h in data set [14] and 11.3 h in [27]. Also, the MRT amounted to 2.7 h in data set [3], 6.7 h in data set [15], 6 h in [19] and 9 h in data set [21]. Besides, the bioavailability in data set [4] was found to be 23.7%; in data set [18], 42.3%. For the same compound, the Tmax in [5] was 0.91 h; in [10], 0.59 h; in data set [17], 2.4 min; in [25] it was 6 min. Further, the outcome with Mus musculus [6] and in the data set on Mus musculus [23] was Active. The Cmax in data set [7] came out at 5750 ng/mL; in data set [13], 1230 ng/mL; in data set [16] it was 2070 ng/mL; in data set [20], 170 ng/mL. Further, the values for the IC50 on Dipeptidyl peptidase 8, at Dipeptidyl peptidase 9 and against Dipeptidyl peptidase 4 were above 25 µM, above 25 µM and 0.00033 µM, respectively. The AUC(0-t) in data set [8] amounted to 11200 ng·h/mL; in data set [11], 13300 ng·h/mL; in [22], 1480 ng·h/mL. For the same compound, the clearance is 22.2 mL/min/kg in data set [9] and 116 mL/min/kg in [24]. The compound further had an AUC in the data set on Rattus norvegicus of 690 ng·h/mL. For the same compound, in [1], the Activity worked out at 517.4 µM. Besides, the CL/F in data set [26] turned out to be 11.5 mL/min/kg.

As to `Cc1csc2nc(N3CCC[C@@H](N)C3)n(Cc3ccccc3C#N)c(=O)c12`, the concentration for half-maximal inhibition (IC50) is above 25 µM at Dipeptidyl peptidase 8, above 25 µM at Dipeptidyl peptidase 9 and 0.00132 µM against Dipeptidyl peptidase 4. Besides, the Activity in data set [1] amounted to 376.3 µM.
